Bioassay records: PubChem, several laboratories
Redox H2O2 prof – compounds producing H2O2 with reducing agent – biochemical, NIH compound library profiling, artefact control for MLSCN library redox annotation, primary screen; DTT-dependent redox cycling H2O2, phenol red/HRP absorbance; 100% = 100 µM peroxide control, 0% = buffer; 200,000 compounds, 0.03% hits; activation, % at 10 µM;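 active means activation of at least 50% relative to the plate's high and low controls in the primary single-dose screen; inactive means activation below 50%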;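 further: compound incubated with DTT at 0.8 mM final as the reducing agent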
Lmaj promast – reduces viability of Leishmania major promastigotes. resazurin fluorescence viability. inhibition, % at 10 µM. 200,000 compounds, 9% hits. AID 1063;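 further: promastigotes grown with compound for 44 hours at 28 °C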
PfG6PD inh – PfG6PD (Plasmodium falciparum) enzyme inhibition. inhibition, % at 20 µM. PfGluPho enzyme, NADPH resazurin-diaphorase fluorescence. 350,000 compounds, 0.78% hits. AID 504690;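 active means inhibition reaching at least a set limit at 20 µM in the primary screen, cut at about 59% in these data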
Diaph act CS – counter-screen for diaphorase-based assays: diaphorase activators and chemical reducers. Diaphorase/resazurin coupled assay, resorufin fluorescence, 16 min; stronger effect = higher value; 1 = vehicle wells, 0 = NADH-free wells. activation factor at 20 µM. 190,000 compounds, 0.005% hits. AID 1229;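 active means diaphorase activity raised at least twofold by the compound at 20 µM; inactive means activation factor below 2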
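Test system: Clostridium kluyveri diaphorase, purified enzyme; input: enzyme 0.07 U/mL final; buffer or medium: 50 mM HEPES pH 7.4 with 4.542 mM MgCl2, 0.005% Tween 20; also added: 0.114 mM NADH and 0.1 mM resazurin, final amounts; schedule: 16 min enzyme reaction, ambient temperature; technique: fluorescence of resorufin, 544 nm excitation, 590 nm emission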
Diaph inh CS – diaphorase inhibition or chemical oxidation counter-screen | diaphorase resazurin-to-resorufin fluorescence, NADH, 16 min; bacterial (C. kluyveri) enzyme, not human | inhibition, % at 20 µM | 190,000 compounds, 0.69% hits | AID 1217;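 active means primary screen inhibition at 20 µM above a set limit, cut at about 50% in these data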
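Benchmarks: positive control wells lacking NADH, neutral wells with DMSO only. System: bacterial diaphorase enzyme (C. kluyveri). Input: 0.14 U/mL diaphorase, enzyme working solution. Detection: resorufin fluorescence, excitation 544 nm, emission 590 nm. Times: 16-min room-temperature incubation before reading.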
G6PDH counter – counter-screen for G6PDH assay hits: L. mesenteroides G6PDH inhibition | Purified L. mesenteroides G6PDH, diaphorase/resazurin coupled fluorescence, 45 min | inhibition, % at 5 µM | 200,000 compounds, 0.12% hits | AID 1020
PfGluPho conf – PfG6PD inhibition, single-dose confirmed; AID 504753; 2,400 compounds, 34% hits; inhibition, % at 20 µM; shares compounds with PfG6PD inh; recombinant PfGluPho, NADPH-diaphorase-resazurin fluorescence;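 active means inhibition of at least 50% at 20 µM in any single replicate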
Diaphorase 10uM – inhibits diaphorase or oxidizes, flagging false PfG6PD hits. shares compounds with PfG6PD inh. diaphorase-coupled resazurin reduction, fluorescence, NADPH 10 uM. inhibition, % at 20 µM. 820 compounds, 39% hits;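 active means average inhibition reaching 50% or more with the compound at 20 µM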;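 further: resorufin red fluorescence formed as diaphorase reduces resazurin using NADPH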
Diaphorase 30uM – diaphorase inhibition or oxidation at 30 uM NADPH. shares compounds with PfG6PD inh. Diaphorase/resazurin coupled assay, resorufin fluorescence. inhibition, % at 20 µM. 820 compounds, 29% hits. AID 504863;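 active means inhibition averaging 50% or more, tested at 20 µM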
A number is an active result; – = inactive; · = not tested or not shown. Only a selection was taken, and hits are over-represented in it overall. Unless noted, no stated cut-off is given here; in the data, active means inhibition above about 50%; inactive means the rest.

SMILES | Redox H2O2 prof | Lmaj promast | PfG6PD inh | Diaph act CS | Diaph inh CS | G6PDH counter | PfGluPho conf | others
COc1ccc(CCCC(=O)N/N=C/c2ccccc2OC)cc1 | – | – | 98 | – | – | – | 67 | Diaphorase 10uM=70;Diaphorase 30uM=57
COc1cc(-c2nnc3n2N=C(c2ccccc2)CS3)cc(OC)c1OC | – | – | 97 | – | – | – | 60 | Diaphorase 10uM=–;Diaphorase 30uM=–
COc1ccccc1C=NN=C(NN=Cc1ccccc1OC)NN=Cc1ccccc1OC | · | · | 77 | · | · | · | –
COc1ccc(OC)c(/C=N\NC(=O)CSc2nnc(CCCc3ccc(OC)c(C)c3)o2)c1 | – | – | 96 | – | – | – | –
COc1ccccc1NC(=O)Nc1ccc(Cc2ccncc2)cc1 | – | – | – | – | – | – | ·
NNC(=O)c1sc2cc(C(F)(F)F)cnc2c1-c1cccs1 | – | – | – | – | – | – | ·
Cc1ccc(NC(=O)c2cc3ccccc3o2)cc1Cl | · | · | 100 | · | · | · | –
CCOC(=O)CNc1c(-c2ccc(OC)cc2)nc2ccc(Cl)cn12 | – | – | 74.2 | – | – | – | –
CSc1cnn(Cc2ccccc2)c(=O)c1SCc1ccccc1 | – | – | 66 | – | – | – | –
Cc1cc(C(=O)Cn2nnc3ccccc3c2=O)c(C)n1-c1ccccc1F | – | – | 64.9 | – | – | – | –
CN(C)S(=O)(=O)N1CCC(CO)(Cc2cccc(C(F)(F)F)c2)CC1 | – | – | – | – | – | – | ·
c1ccc(COc2ccc(OCCn3cncn3)cc2)cc1 | – | – | – | – | – | – | ·
COc1cc(C)ccc1Oc1ccc([N+](=O)[O-])cc1 | · | · | 63 | · | · | · | –
Cc1ccc(S(=O)(=O)N2c3ccccc3CC2C)cc1 (stereo not given) | – | – | – | – | – | – | ·
Cn1nc(-c2ccccn2)nc2c(=O)n(C)c(=O)nc1-2 | · | · | 113 | · | · | · | 89 | Diaphorase 10uM=98;Diaphorase 30uM=103
CCOC(=O)C1=C(C)NC(C)=C(C(=O)OCC)C1c1cccc([N+](=O)[O-])c1 | · | · | – | · | · | · | ·
CC(OC(=O)CCc1nc2ccccc2c(=O)[nH]1)C(=O)NC1CCCC1 (stereo not given) | – | – | – | – | – | – | ·
COc1ccccc1NS(=O)(=O)c1cc(NC(=O)C(C)C)ccc1N1CCCCC1 | – | – | 61 | – | – | – | –
Cc1cc(C)c2c(n1)sc1c(N3CCCCC3)ncnc12 | · | · | 70 | · | · | · | –
O=C(NCCc1ccccc1)Nc1ccc2c(c1)OCO2 | – | – | – | – | – | – | ·
Fc1ccc(-[n+]2nc(Nc3ccccc3)sc2-c2c3ccccc3cc3ccccc23)cc1 | · | · | 132.0 | · | · | · | 81.9 | Diaphorase 10uM=78.3;Diaphorase 30uM=59.7
CC12CC3CC(C)(C1)CC(Nc1nc(N4CCOCC4)nc4ccccc14)(C3)C2 | · | · | – | · | · | · | ·
COc1cc(CN2CCN(CCCc3ccccc3)C(CCO)C2)cc(OC)c1O (stereo not given) | · | · | 61 | · | · | · | 57 | Diaphorase 10uM=–;Diaphorase 30uM=–
CC(OC(=O)c1cc(=O)[nH]c2ccccc12)c1ccccc1 (stereo not given) | – | – | – | – | – | – | ·
Cc1ccc(NC(=O)COC(=O)C2CC(=O)N(Cc3ccccc3)C2)cc1F (stereo not given) | – | – | – | – | – | – | ·
SMILES | Redox H2O2 prof | Lmaj promast | PfG6PD inh | Diaph act CS | Diaph inh CS | G6PDH counter | PfGluPho conf | others
CC(C)CSc1nc2c(c(=O)[nH]c(=O)n2C)n1CC(O)COc1cccc2ccccc12 (stereo not given) | – | – | 64 | – | – | – | –
CCN(CC)c1ncnc2c1sc1nc(C)cc(C)c12 | – | – | 72 | – | – | – | –
CCOc1ccc2cc(C#N)c(SCC(=O)NC(C)CC)nc2c1 (stereo not given) | – | – | · | – | – | – | ·
CCN(CC)c1ccc(N=C2C=CC(=O)C=C2NC(C)=O)cc1 | · | · | 121 | · | · | · | 99 | Diaphorase 10uM=95;Diaphorase 30uM=98
O=C(Nc1ccc(CN2CCCCC2)cc1)c1sc2ccccc2c1Cl | · | · | – | · | · | · | ·
COc1ccc(CN2CCC(=O)N(CCO)CC2)cc1OC | · | · | – | · | · | · | ·
C/C(Cn1nnc([N+](=O)[O-])n1)=N\NC(=O)c1ccc(Cl)c(Cl)c1 | – | – | 83.1 | – | – | – | 76.7 | Diaphorase 10uM=–;Diaphorase 30uM=–
Cc1ccc(-c2csc3ncnc(N4CCN(C(=O)c5ccco5)CC4)c23)cc1 | · | · | – | · | · | · | ·
O=C(CSc1nc2ccccc2c(=O)n1-c1ccc(F)cc1)NC1CCS(=O)(=O)C1 (stereo not given) | · | · | – | · | · | · | ·
COc1ccc(C)cc1Nc1n[n+](-c2ccccc2)c(-c2c(OC)ccc3ccccc23)s1 | · | · | 115.0 | · | · | · | 75.2 | Diaphorase 10uM=68.7;Diaphorase 30uM=–
CCc1ccc(Nc2nnc(SCC(=O)Nc3sccc3C(N)=O)s2)cc1 | – | 98 | 67 | – | – | – | –
O=C(c1c[nH]c(C(=O)C(Cl)(Cl)Cl)c1)c1ccc(F)cc1F | · | · | – | · | · | · | ·
O=C(O)COc1ccccc1/C=N/NC(=O)Cc1ccccc1 | · | · | – | · | · | · | ·
O=C1c2ccccc2C(=O)c2c1oc(C(F)(F)F)c2C(=O)c1ccccc1 | – | 99 | 74 | – | – | 57 | –
O=C(Nc1ccc(F)cc1F)NC1CCCCCCC1 | · | · | – | · | · | · | ·
Cc1[nH]c2ccccc2c1/C=N/NC(=O)c1cccc(S(=O)(=O)Nc2ccccc2Cl)c1 | – | – | 83 | – | – | – | 68 | Diaphorase 10uM=65;Diaphorase 30uM=–
C=CCc1c(C)[nH]c(=S)c(C#N)c1C | – | – | 73 | – | – | – | 56 | Diaphorase 10uM=–;Diaphorase 30uM=–
Cc1ccc(C)c(N2CCN(C(=O)CCS(=O)(=O)c3ccc4c(c3)CCN4C(=O)C3CC3)CC2)c1 | · | · | – | · | · | · | ·
S=c1[nH]nc(-c2ccc3ccccc3n2)n1-c1ccc(Cl)cc1 | – | – | – | – | – | – | ·
CCOC(=O)Cc1csc(NC(=O)Nc2ccc(OC(F)(F)F)cc2)n1 | · | · | – | · | · | · | ·
Cc1cc(C)nc(NC(N)=NCCc2ccccc2)n1 | · | · | 79 | · | · | · | 51 | Diaphorase 10uM=–;Diaphorase 30uM=–
Oc1ccc(NCc2cccc(OCc3ccccc3)c2)cc1 | – | – | 59 | – | – | – | –
CCOC(=O)c1sc(N/N=C/c2ccccc2)nc1C | – | – | 66 | – | – | – | –
Cc1c(Cl)cccc1N=C1NC(=O)CS1 | · | · | 66 | · | · | · | –
COC(=O)C1=C(C)NC(C)=C(C(=O)OCC(C)C)C1c1ccccc1[N+](=O)[O-] (stereo not given) | · | · | 62 | · | · | · | –
COc1ccc2cc(CCNC(=O)c3c(-c4ccccc4Cl)noc3C)c(=O)[nH]c2c1 | – | – | – | – | – | – | ·
O=C(NCCO)c1ccc2nc(-c3ccco3)c(-c3ccco3)nc2c1 | – | – | 72 | – | 52 | – | –
O=C(Nc1cc(S(=O)(=O)N2CCOCC2)ccc1N1CCCCC1)c1cc(-c2ccccn2)nc2ccccc12 | – | – | 71 | – | – | – | –
COc1ccc(-c2cc(CNC(C)=O)on2)cc1 | – | – | – | – | – | – | ·
